hIAP act = increases human intestinal alkaline phosphatase activity; AID 2524; purified human IAP, CDP-Star luminescence, 30 min; active compounds read high; 1 = vehicle-only enzyme, 0 = enzyme-free background; activation factor at 10 µM; 0.16% of 330,000 active; P09923;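 active = activation factor of the enzyme at least 2-fold when tested at 20 µM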
Target sequence (P09923 whole entry, looked up): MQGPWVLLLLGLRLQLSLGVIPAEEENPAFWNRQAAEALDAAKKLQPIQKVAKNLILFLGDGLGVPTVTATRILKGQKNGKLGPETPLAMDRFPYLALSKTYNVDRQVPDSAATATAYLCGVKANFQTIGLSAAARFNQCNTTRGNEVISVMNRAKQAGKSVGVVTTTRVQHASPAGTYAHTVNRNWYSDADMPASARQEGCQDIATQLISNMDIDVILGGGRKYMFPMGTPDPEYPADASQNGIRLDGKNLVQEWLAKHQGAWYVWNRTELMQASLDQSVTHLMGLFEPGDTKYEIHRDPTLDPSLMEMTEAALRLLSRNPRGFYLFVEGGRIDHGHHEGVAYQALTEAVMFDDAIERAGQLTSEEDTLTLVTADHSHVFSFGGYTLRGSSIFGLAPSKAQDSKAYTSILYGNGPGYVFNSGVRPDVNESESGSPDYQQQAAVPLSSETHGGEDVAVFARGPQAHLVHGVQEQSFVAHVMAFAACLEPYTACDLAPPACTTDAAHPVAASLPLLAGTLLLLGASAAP
bIAP activator = increases bovine intestinal alkaline phosphatase activity | purified bovine IAP, CDP-star luminescence, 30 min; active compounds read high; fold of DMSO-control signal, blank-subtracted | activation factor at 20 µM | 0.17% of 200,000 active;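 active = activation factor of 2 or more at 20 µM, a signal rise over negative controls twice the positive control's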
bIAP inh = blocks bovine intestinal alkaline phosphatase activity; purified bovine IAP, CDP-star luminescence, 30 min; inhibition, % at 20 µM; 190,000 tested, under 10 active;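 active = over 50% inhibition of intestinal alkaline phosphatase at 20 µM in the single-dose screen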
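Assay system – bovine IAP enzyme · Quantity – bovine IAP at 1/65,000,000 final dilution · Detection – CDP-star luminescence signal · Times – 30 min reaction at room temperature · Also added – CDP-star substrate at 30 µM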
hIAP block = human IAP inhibition; P09923; purified IAP, CDP-Star luminescence, 30 min; inhibition, % at 10 µM; 0.12% of 330,000 active; AID 2544;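 active = inhibition reaching a set limit with compound at 10 µM in the primary screen, cut at about 35% in these data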;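 note: plate controls were DMSO wells with enzyme for no effect and no-enzyme buffer wells for full effect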
mIAP activ = increases mouse intestinal alkaline phosphatase activity. muIAP, CDP-Star luminescence, 30 min; active compounds read high; 1 = vehicle-only enzyme signal, 0 = enzyme-free wells. activation factor at 10 µM. 0.24% of 330,000 active. AID 2805;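 active = activation factor of at least 2 at 20 µM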
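System: mouse IAP enzyme. Reagent: CDP-Star chemiluminescent phosphatase substrate. Benchmarks: DMSO wells, no-enzyme wells. Times: 30 min enzyme-substrate-compound incubation at room temperature. Detection: luminescence from enzymatic CDP-Star hydrolysis. Doses: test compounds delivered from DMSO solution.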
mIAP block = blocks mouse intestinal alkaline phosphatase; purified mouse IAP, CDP-Star luminescence, 30 min; inhibition, % at 10 µM; 0.2% of 330,000 active;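 active = inhibition of at least 40% at 10 µM in the primary screen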;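 note: plate controls were DMSO with enzyme for no effect and no enzyme wells for full effect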
hIAP act confirm = human IAP activation confirmation | shares compounds with hIAP act | purified IAP, CDP-Star luminescence, 30 min; active compounds read low | activation (%Activity, negative = activation), % at 8.3 µM | 10% of 880 active;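 active = at least twofold enzyme activation in any of six single-dose repeats, which the averaged readout prints as negative percent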
The depositor's hits bear a star; · = no result given; + = active, no number. Compounds with a hit are over-represented: about 0.72% of the library has one in this group of screens.

SMILES | hIAP act | bIAP activator | bIAP inh | hIAP block | mIAP activ | mIAP block | hIAP act confirm
CCOC(=O)c1sc(NC(=O)CSc2nc(C)cc(-c3ccccc3)n2)c(C#N)c1C | 1 | 0.9 | 15 | 0 | 0.82 | 18 | ·
CC1CN(CC(O)COCc2ccc3c(c2)OCO3)CC(C)O1 (stereo not drawn) | 1.3 | 1.1 | -13 | -32 | 1.1 | -7 | ·
COc1ccc(C2c3c(-c4ccccc4O)n[nH]c3C(=O)N2Cc2ccco2)cc1 (stereo not drawn) | 2.2* | · | · | -123 | 0.95 | 5 | -73
O=C(N/N=C/c1cccc([N+](=O)[O-])c1)c1nc2ccccc2c(=O)[nH]1 | 2.4* | · | · | -140 | 0.74 | 26 | 33
NC(=O)c1c(NC(=O)c2ccc(F)cc2)sc2c1CCC2 | 0.63 | · | · | 37* | 0.89 | 11 | +
CCc1cccc(CC)c1NC(=O)CN(CC(=O)O)CC(=O)O | 2.1* | · | · | -110 | 1.1 | -5 | -5
COc1cc(/C=C2\Oc3cc(O)ccc3C2=O)ccc1O | 0.55 | · | · | 46* | 0.8 | 20 | 10
Nc1ccccc1-c1nnc(-c2ccc(-c3ccccc3)cc2)o1 | 2* | 0.7 | 27 | -100 | 1.1 | -9 | -46
Cc1ccc(NC(=O)NCCCCc2ccccc2)cc1 | 1.1 | · | · | -8 | 1.6 | -62 | ·
Cc1ncoc1C(=O)Nc1ccc2c(c1)OCCO2 | 0.84 | 0.9 | 5 | 16 | 0.92 | 8 | ·
CCCCCCC(=O)N=Nc1c(O)[nH]c2ccc([N+](=O)[O-])cc12 | 1.2 | 1.2 | -17 | -16 | 0.83 | 17 | ·
NC(=O)C1CCN(C(=O)C2CCN(C(=O)Nc3ccccc3)CC2)CC1 | 1 | · | · | 0 | 0.97 | 3 | ·
CCOc1ccc(C(C)NC(=S)NC2CCCCC2)cc1 (stereo not drawn) | 1.2 | 0.8 | 16 | -23 | 1.8 | -76 | ·
CC(C)(C)OC(=O)NCCCC[C@@H](C(=O)NCCCCCCCCCCC(=O)N1CCN(C(=O)OC(C)(C)C)CC1)n1cc(CCO)nn1 | 0.83 | · | · | 17 | 1.2 | -22 | ·
O=C1/C(=C\c2ccc(O)c(O)c2)N=C2CCCCCN12 | 0.43 | · | · | 57* | 0.63 | 37 | -29
Cc1ccc(OCC(=O)NNC(=O)c2cc(C)[nH]n2)cc1 | 0.9 | 1 | -2 | 10 | 0.85 | 15 | ·
Cc1nc2ccc(NS(=O)(=O)c3c(F)cc(F)cc3Br)cc2s1 | 1.1 | · | · | -12 | 1 | -2 | ·
O=C(c1cccs1)N1CCc2ccccc21 | 2.2* | 0.9 | 7 | -119 | 1.1 | -6 | 4
Nc1c(N2CCCC2)cc(Cl)c2nonc12 | 0.65 | 0.7 | 26 | 35* | 0.88 | 12 | 41
COc1ccc(C(C)(C)C)cc1NC(=O)COC(=O)CN1C(=O)NC2(CCCCC2C)C1=O (stereo not drawn) | 1 | · | · | -1 | 1 | -4 | ·
O=C(O)C1OC(Oc2c(-c3ccc(O)c(O)c3)oc3cc(O)cc(O)c3c2=O)C(O)C(O)C1O (stereo not drawn) | 0.29 | 1 | 4 | 71* | 0.6 | 40 | 32
CCN(CC(=O)Nc1c(F)cccc1F)C(=O)Cc1ccc(S(=O)(=O)N2CCOCC2)s1 | 1.1 | · | · | -13 | 1 | 0 | ·
C=CCC[C@H](Cc1ccc(F)cc1)C(=O)OC[C@@H](Cc1c[nH]c2ccccc12)NC(=O)[C@H](CC=C)CC(=O)N(CCO)Cc1ccccc1 | 1.4 | · | · | -39 | 1.1 | -8 | ·
CN(C)c1ccc(N=Nc2ccccc2C(=O)OCC(=O)NC2CCCC2)cc1 | 0.6 | 1.1 | -6 | 40* | 0.71 | 28 | 10
CCN(CC)C(=O)CSc1nc2c(sc(=S)n2-c2ccc(C)cc2C)c(=O)[nH]1 | 0.89 | · | · | 11 | 0.93 | 7 | ·
SMILES | hIAP act | bIAP activator | bIAP inh | hIAP block | mIAP activ | mIAP block | hIAP act confirm
Cc1ccc(S(=O)(=O)NCC(=O)NNC(=O)c2ccccc2Cl)cc1C | 2.2* | · | · | -121 | 0.72 | 28 | -9
CCOc1ccccc1NC(=O)CCNS(=O)(=O)c1ccc2[nH]c(=O)oc2c1 | 0.94 | · | · | 6 | 0.63 | 37 | ·
Cn1nnnc1N=N/C(=N/Nc1ccccc1)c1ccccc1 | 0.54 | · | · | 46* | 0.76 | 24 | 55
CCN(CC)c1ccc(/C=N/NC(=O)Nc2nonc2N)cc1 | 0.95 | 0.6 | 38 | 5 | 0.97 | 2 | ·
CCOc1ccc(NC(=O)CCNC(=O)Cn2ccc3ccccc3c2=O)cc1 | 1.1 | · | · | -7 | 0.95 | 5 | ·
NC(=O)c1ccc(NC(=O)CSc2nnc(-c3ccc4c(c3)OCO4)o2)cc1 | 1.1 | · | · | -12 | 0.94 | 6 | ·
